The list is not random: actives were taken first. Their share in the collection is about 2.4%.
MT stabilizer: microtubule stabilizers in HeLa cells, primary screen, imaging, high-content imaging; % tubulin-high responders, % at 10 µM; HeLa tubulin immunostaining HCS, 24 h; share of cells brighter than vehicle mean+2SD; 0.83% of 200,000 active; AID 2205, 2009;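 active = plate Z-score above 3 for both tubulin-high and condensed-nucleus cell shares, with cell loss under 80%, at 10 µM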;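 note: anti alpha tubulin signal scored within the nucleus-defined area of each cell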
HMGR II inh: inhibitors of E. faecalis class II HMGR, primary screen, biochemical, Enterococcus faecalis. AID 1066, 2008. purified E. faecalis HMGR, NADPH absorbance 340 nm kinetic. inhibition, % at 10 µM. HMG-CoA reductase (Enterococcus faecalis, mvaE). 0.41% of 190,000 active;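 active = inhibition above a set limit, the median over all tested compounds plus 3 SD, cut at about 9.5% in these data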;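 note: enzyme runs in reverse so mevalonate oxidation gives rising NADPH absorbance; 0% = complete reaction with DMSO and 100% = background rate lacking mevalonate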
PGE2 EP2 inh: human EP2 receptor antagonists, primary screen, TR-FRET cAMP, C6 glioma cells; AID 1422, 2008; 0.52% of 260,000 active; inhibition, % at 25 µM; Prostaglandin E2 receptor EP2 subtype (Homo sapiens), P43116; C6 glioma cells expressing human EP2; cells stimulated with saturating PGE2;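 active = percent inhibition above 40 after rounding to a whole number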;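 note: rat C6 glioma host cells with rolipram phosphodiesterase inhibitor present; the protocol text gives 20 µM as final concentration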
Target sequence (P43116 whole entry, looked up): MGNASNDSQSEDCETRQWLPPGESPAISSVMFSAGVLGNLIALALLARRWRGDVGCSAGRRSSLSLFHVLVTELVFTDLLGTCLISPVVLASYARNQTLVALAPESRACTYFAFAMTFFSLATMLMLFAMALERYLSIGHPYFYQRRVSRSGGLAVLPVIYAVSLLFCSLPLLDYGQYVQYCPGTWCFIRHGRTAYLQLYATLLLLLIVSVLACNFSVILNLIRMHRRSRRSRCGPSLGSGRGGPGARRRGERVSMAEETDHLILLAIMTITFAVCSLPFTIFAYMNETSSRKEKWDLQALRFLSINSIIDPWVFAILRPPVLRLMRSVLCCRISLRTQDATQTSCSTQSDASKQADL
TbHK1 inh: Trypanosoma brucei hexokinase 1 inhibitors, primary screen, biochemical, G6PDH-coupled NADH absorbance, MLSCN library | hexokinase 1 [Trypanosoma brucei] | recombinant TbHK1, G6PDH-coupled NADH A340 | inhibition, % at 10 µM | 0.11% of 220,000 active | AID 1430, 2008;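 active = inhibition of 50% or more in the single-dose primary screen; inactive = inhibition below 50%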
bCat nuc transl: modulators of beta-catenin nuclear translocation, primary screen, imaging, HeLa cells, immunofluorescence, high-content; nuclear translocation activity, % at 5 µM; 0.3% of 190,000 active;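 active = nuclear translocation activity above 50% at 5 µM, with a well cell count of 50 or more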;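 note: per-cell ratio of nuclear to cytoplasmic median beta-catenin stain intensity; plate controls were DMSO negative control for no effect and GSK-3 inhibitor IX positive control for full effect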
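test system = HeLa cells, endogenous beta-catenin | dosing = single 5 µM dose plus 0.02–20 µM confirmation series | times = compound treatment 24 h, 37°C, 5% CO2 | technique = beta-catenin immunofluorescence imaging with DAPI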
EP2 modulator: EP2 receptor modulators, cAMP readout, primary screen, cell-based, HTRF cAMP, PGE2 stimulation | Prostaglandin E2 receptor EP2 subtype (Homo sapiens), P43116 | EP2-expressing cells, cAMP HTRF FRET, PGE2 co-stimulation | induction, % at 25 µM | 0.83% of 260,000 active | AID 940, 2007;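 active = compounds whose cAMP rise, as percent of the full-agonist control response, exceeds 60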;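 note: rat C6 glioma line stably carrying human EP2 under a CMV promoter; the protocol text gives 20 µM as final concentration; 100% = response of wells given 1 µM PGE2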
EP2 cAMP induct: cAMP induction in EP2, EP4, beta2-AR and parental cells, confirmation, counter-screen for EP2 modulator project, cell-based, five parallel assays, C6 glioma, HEK293. cAMP HTRF induction; plus low (about EC15) PGE2 agonist. 47% of 1,300 active. calls only at 20 µM (by protocol). shares compounds with EP2 modulator;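 active = cAMP induction above 50% in the main assay while under 30% in all four parallel counter assays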;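 note: rat C6 glioma cells stably expressing human EP2 receptor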
* marks the source's active call; other numbers are inactive results; i = inactive; x = no result given; + = active, no number.

SMILES	MT stabilizer	HMGR II inh	PGE2 EP2 inh	TbHK1 inh	bCat nuc transl	EP2 modulator	EP2 cAMP induct
CCc1c(C)[nH]c2c(OC)cccc2c1=O	x	x	13	x	x	-19	x
O=c1sc2ccccc2n1CCc1ccccc1	x	x	6	x	x	13	x
C=CCn1c(SCc2c(C)noc2C)nc2sc(C)c(C)c2c1=O	34	-2	8	-12	x	62*	+
COC(=O)CSc1nc(Cc2ccccc2)nc2ccccc12	1	-4	13	1	-2	67*	+
CCOC(=O)c1c(NC(=O)CN2CCCCC2)sc(C)c1C	4	-1	6	-2	1	67*	+
COc1ccc(OC)c(C2=NOC(C(=O)NCCN3CCOCC3)C2)c1 (stereo not given)	2	3	3	-5	-1	16	x
CSc1nc(Sc2ccccc2)c2ccccc2n1	2	-2	14	-3	-1	79*	i
O=C(CSc1nnc(-c2cc3ccccc3cc2O)n1Cc1ccco1)c1ccc(F)cc1	4	3	3	-1	-1	50	i
COCCN(CC(=O)NCC1CCCO1)C(=O)CCC(=O)Nc1nccs1 (stereo not given)	x	x	12	x	x	-16	x
CC(=O)NNc1ncnc2c1cnn2-c1ccc(C)cc1	3	-2	4	-1	-2	-4	x
Cc1cc(N2CCC(C(=O)NC3CCCC3)CC2)nc(-c2ccccc2)n1	x	x	11	x	x	21	x
Cc1cc2cc(C(c3nnnn3CC3CCCO3)N3CCCc4ccccc43)c(=O)[nH]c2cc1C (stereo not given)	6	3	0	-11	3	23	x
CCC(C)(C)n1nnnc1C(c1ccncc1)N1CCC(Cc2ccccc2)CC1 (stereo not given)	4	-10	3	0	2	79*	i
COC(=O)c1c(NC(NC(=O)C(C)C)C(Cl)(Cl)Cl)sc2c1CCCC2 (stereo not given)	4	-3	4	-12	1	56	i
S=C(Nc1ccccc1Cl)N(Cc1ccccc1)Cc1ccccn1	2	-5	3	-3	-2	76*	+
O=c1cc(-c2ccccc2)oc2ccc(O)cc12	x	x	9	-19	2	-6	x
O=C(Nc1ccc(Br)cc1)/C(=C\c1cccnc1)NC(=O)c1ccco1	x	x	4	x	x	-20	x
CCCCn1c(C)cc(C)c(S(=O)(=O)c2ccccc2C)c1=O	2	0	11	-2	0	78*	+
CC(C)c1ccc(OCC(=O)NC(=S)Nc2ccc3c4c(cccc24)CC3)cc1	4	0	20	-9	0	66*	i
CC(Sc1nnc(-c2ccc3c(c2)OCO3)o1)C(N)=O (stereo not given)	x	x	11	x	x	-11	x
Cn1c(SCC(=O)NCc2ccco2)nnc1-c1ccc(S(=O)(=O)N2CCCC2)cc1	x	x	9	x	x	-9	x
Clc1ccc(-c2nc3ccccn3c2CN2CCCCC2)cc1	1	-11	-1	3	-3	66*	i
FC(F)(F)c1cc(CCN2C(=S)NC[C@@H]2c2ccccc2)cc(C(F)(F)F)c1	x	x	9	-4	0	17	x
CCCc1cc(=O)n2[nH]c(NCc3cccs3)nc2n1	1	1	-1	-10	2	71*	i
Cc1cccc(C(=O)Nc2cccc(OCC(=O)O)c2)c1	4	-8	1	-4	0	95*	+
CCCSc1nc(N2CCCC2)c2c(c1C#N)CC(C)(C)OC2	2	-10	11	0	0	66*	+
CCOC(=O)c1c(-c2ccc(C)cc2)csc1NC(=O)CCN1CCOCC1	4	-6	5	-8	4	90*	+

Screening data (PubChem BioAssay)
